Results as given in article PMC4427559 (Drug development and industrial pharmacy, 2015).
≈ marks a conversion by molar mass, not a printed value.

Legend:
[1] = Solubility in common solvents, shaker method, HPLC; assay type: physicochemical
[2] = cited from earlier work
[3] = Stability in human plasma at 37 °C; assay type: in vitro ADME
[4] = Plasma protein binding by ultracentrifugation/ultrafiltration; assay type: in vitro ADME, human; conditions: 37 °C
[5] = cited from earlier work; remark: listed apart in the source
[6] = Solution state pH stability in USP buffers at 37 °C; assay type: physicochemical; conditions: for Degradation half-life t½: calculated from k
Outline: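 Test compound (1 mg/mL acetonitrile stock) added 1:10 to 0.2 M USP buffers (n = 3) in amber vials. Buffers were HCl (pH 2), acid phthalate (pH 3–4), neutralized phthalate (pH 5), phosphate (pH 6–7) and borate (pH 8–10). Incubation at 37 °C, light-protected. Quantified by isocratic C18 HPLC-UV at 300 nm with warfarin IS. Log % remaining plotted against time; half-lives from first-order kinetics.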

[7] = Stability in rat plasma at 37 °C; assay type: in vitro ADME; conditions: male, Sprague Dawley

Oc1ccc(/C=C/c2cc(O)cc(O)c2)cc1 [resveratrol, trans-3,5,4′-trihydroxystilbene]
Solubility ([1]; PEG-400, room temperature (25 °C), mean, n = 3): 373.85 mg/mL (≈ 1640 mM)
Solubility in words ([1]; water): not soluble
Water solubility [2]: 0.05 mg/mL
half-life at 50 µg/mL [3]: 54 h
Bound fraction (%) ±standard deviation (n = 6) ([4]; human plasma spiked at 5 µg/mL): 98.2 ± 0.41%
Bound fraction (%) ±standard deviation (n = 6) ([4]; human plasma spiked at 12.5 µg/mL): 98.5 ± 0.23%
Bound fraction (%) ±standard deviation (n = 6) ([4]; human plasma spiked at 25 µg/mL): 98.3 ± 0.33%
Plasma protein binding (mean) ([4]; human plasma, over 5, 12.5 and 25 µg/mL): 98%
fraction unbound at 30 min ([4]; human, human plasma, Plasma protein binding (mean), over 5, 12.5 and 25 µg/mL): 0.017
pKa1 [5]: 8.8
pKa2 [5]: 9.8
pKa3 [5]: 11.4
Original concentration remaining ([6]; acidic and neutral conditions, at 193 h): More than 70%
Degradation rate constant k ([6]; pH 2, hydrochloric acid buffer 0.2 M): 0.000506 h⁻¹
Degradation rate constant k ([6]; pH 3, acid phthalate buffer 0.2 M): 0.000353 h⁻¹
Degradation rate constant k ([6]; pH 4, acid phthalate buffer 0.2 M): 0.000151 h⁻¹
Degradation rate constant k ([6]; pH 5, neutralized phthalate buffer 0.2 M): 0.00011 h⁻¹
Degradation rate constant k ([6]; pH 6, phosphate buffer 0.2 M): 0.000147 h⁻¹
Degradation half-life t½ ([6]; pH 6, phosphate buffer 0.2 M): 195.5 days
Degradation rate constant k ([6]; pH 7, phosphate buffer 0.2 M): 0.00247 h⁻¹
Resveratrol remaining ([6]; pH 8, 9 or 10, at 50 and 80 h): Less than 2%
Degradation rate constant k ([6]; pH 8, borate buffer 0.2 M): 0.0488 h⁻¹
Degradation rate constant k ([6]; pH 9, borate buffer 0.2 M): 0.4000 h⁻¹
Degradation half-life t½ ([6]; pH 9, borate buffer 0.2 M): 0.0722 days
Degradation rate constant k ([6]; pH 10, borate buffer 0.2 M): 0.0335 h⁻¹
half-life at 50 µg/mL [7]: 25 h
